# Reference: publication PMC2687631 (Yonsei Medical Journal, 2006)
# B1: PTH: parathyroid hormone, low dose, intermittently administered (protein, UniProt P01270 32-115, looked up)
# Parathyroid hormone: SVSEIQLMHNLGKHLNSMERVEWLRKKLQDVHNFVALGAPLAPRDAGSQRPRKKEDNVLVESHEKSLGEADKADVNVLTKAKSQ
# modifications: Parathyroid hormone
# B2: rhPTH (1-84): recombinant human PTH (1-84), donated by the Mogam Biotechnology Research Institute (protein, UniProt P01270 32-115, looked up)
# Parathyroid hormone: B1 Parathyroid hormone
# modifications: Parathyroid hormone
# Key:
# [1] = test system: mice; conditions: cited from earlier work
# [2] = test system: hPTH/PTHrp receptor; conditions: LLC-PK cells stably expressing a high level of the hPTH/PTHrp receptor; cited from earlier work
# [3] = test system: animals and humans; conditions: cited from earlier work
# [4] = test system: ovariectomized rat model; test: Femoral length and cross-sectional diameter at mid-diaphysis; type: in vivo, Sprague-Dawley rats; conditions: ovx rats, subcutaneous for 5 weeks; p<0.05 vs. OVX
# Summary of the method: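 Female Sprague-Dawley rats were ovariectomized at 10 weeks (sham group unoperated), left untreated for 4 weeks, then dosed daily s.c. for 5 weeks with test compound (30 nM/kg), rhPTH(1-84) (8 nM/kg) or 0.9% saline vehicle, seven per group. Left femur length (greater trochanter to intercondylar fossa) and mid-diaphysis AP/ML diameters measured by digital caliper. Means and SD; ANOVA with Bonferroni.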
molecule,measurement,setting,value
PTH (1-31): PTH (1-31) fragment,Potency in stimulating bone resorption parameters vs PTH (1-34),[1],less potent
same,Potency on bone formation vs PTH (1-34),[1],as potent as PTH (1-34)
"PTH (1-14): N-terminal fragment 1-14 of parathyroid hormone (SVSEIQLMHNLGKH; Parathyroid hormone; UniProt P01270 32-45, looked up, fragment)",cAMP formation relative to PTH (1-34),[2],about 10^-3 folds
B1,Anabolic effect / bone mass (in words),[3],significant increase in bone mass
B2,Femoral length (in words),[4],significantly increased length
